Measured values: ChEMBL document CHEMBL1157340, “Highly substituted terphenyls as inhibitors of parasite cGMP-dependent protein kinase activity” (J Nat Prod, 2006)

Legend:
Toxoplasma gondii = test: Antiparasitic activity against Toxoplasma gondii in human foreskin fibroblast by beta-galactosidase assay; format: functional, organism-based
Method in brief: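 Human foreskin fibroblasts grown to confluence, then infected with T. gondii strain stably expressing bacterial β-galactosidase; parasite growth allowed 5 days with test samples present. Chlorophenol red-β-D-galactopyranoside added, further 2–4 h incubation, absorbance read at 570 nm as measure of parasite viability. IC50 reported.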

[1] = target: cGMP-dependent protein kinase (Eimeria tenella); test: Inhibition of Eimeria tenella cGMP-dependent protein kinase assessed as inhibition of transfer of phosphate group by radiometric assay

| Compound | IC50 (Toxoplasma gondii) [µM] | IC50 [1] [µM] |
| --- | --- | --- |
| CN1CCC(c2cc(-c3ccncc3)c(-c3ccc(F)cc3)[nH]2)CC1 | 0.21 | < 0.001 |
| COc1c(O)c(-c2ccccc2)cc(O)c1-c1cc(O)ccc1O | 9.5 | 5.8 |
| COc1cc(-c2ccccc2)c(O)c(O)c1-c1ccccc1 [TERFEROL] | 26.8 | 3.9 |
| COc1c(O)c(-c2ccccc2)cc(O)c1-c1ccccc1O | 10.4 | 5.2 |
